Source: ChEMBL document CHEMBL2429730, “C23 steroids from the venom of Bufo bufo gargarizans” (J Nat Prod, 2013)
pIC50: −log10 of the molar value. Active and inactive are the calls of the source. The rule behind the calls is not given here.

Columns and labels:
HepG2 = assay: Cytotoxicity against human HepG2 cells after 24 hrs by MTT assay; format: functional, cell-based; conditions: HepG2, 24 h
[1] = Cytotoxicity against KM mouse splenic lymphocytes; conditions: Splenic lymphocyte
A549 = assay: Cytotoxicity against human A549 cells after 24 hrs by MTT assay; format: functional, cell-based; conditions: A549, 24 h
[2] = Cytotoxicity against KM mouse splenic lymphocytes assessed as cell viability at 5 uM; parameters: species or system Splenic lymphocyte; conditions: read-out: Activity
How it was run: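 Spleens from KM mice were homogenized in PBS and centrifuged. The pellet was red-cell-lysed for 5 min (Tris-base 2.6 g/L, NH4Cl 7.47 g/L, pH 7.2), then passed through a 300-mesh sieve. The resulting lymphocytes were tested by MTT assay, and survival rate was scored at 5 μM.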

[3] = Inhibition of Na(+)/K(+) ATPase in pig cerebral cortex assessed as release of inorganic phosphate after 15 mins by colorimetric method
Sus scrofa = species: Sus scrofa; assay: Inhibition of Na(+)/K(+) ATPase in pig cerebral cortex assessed as release of inorganic phosphate at 50 uM after 15 mins by colorimetric method; format: tissue-based

Structure (SMILES)	pIC50 (HepG2)	pIC50 [1]	pIC50 (A549)	viability at 5 µM [2] [%]	pIC50 [3]	inhibition (Sus scrofa)
C=CC1=CO[C@]23C[C@H](OC(C)=O)[C@H]1[C@@]2(C)CC[C@H]1[C@H]3CC[C@@H]2C[C@@H](O)CC[C@@]21C	4.19	< 4.00	< 4.00	–	–	–
C[C@]12CC[C@H](O)C[C@H]1CC[C@@H]1[C@@H]2CC[C@]2(C)[C@@H](c3ccc(=O)oc3)CC[C@]12O [BUFALIN]	6.22	–	6.22	100	7.96	–
CC(=O)O[C@H]1[C@H]2O[C@]23[C@@H]2CC[C@@H]4C[C@@H](O)CC[C@]4(C)[C@H]2CC[C@]3(C)[C@H]1c1ccc(=O)oc1 [CINOBUFAGIN]	5.26	–	5.19	100	–	–
CC(=O)O[C@H]1C[C@]2(O)[C@@H]3CC[C@@H]4C[C@@H](O)CC[C@]4(C)[C@H]3CC[C@]2(C)[C@H]1c1ccc(=O)oc1 [BUFOTALIN]	6.30	–	6.05	100	–	–
COc1cccc2c1C(=O)c1c(O)c3c(c(O)c1C2=O)C[C@@](O)(C(=O)CO)C[C@@H]3O[C@H]1C[C@H](N)[C@H](O)[C@H](C)O1 [DOXORUBICIN]	–	–	7.00	–	–	–
C[C@]12CC[C@H](O)C[C@H]1CC[C@@H]1[C@@H]2CC[C@]2(C)[C@@H](c3ccc(=O)oc3)C[C@H]3O[C@]132 [BUFOGENIN]	4.36	< 4.00	< 4.00	–	–	–
C[C@]12CC[C@H](O)C[C@@]1(O)CC[C@@H]1[C@@H]2CC[C@]2(C)[C@@H](c3ccc(=O)oc3)CC[C@]12O [TELOCINOBUFAGIN]	5.62	–	5.52	100	–	–
C=CC1=CO[C@]23CC[C@H]1[C@@]2(C)CC[C@H]1[C@H]3CC[C@]2(O)C[C@@H](O)CC[C@]12C	4.16	4.10	< 4.00	–	–	inactive
C[C@@H]1O[C@@]12[C@@H]1O[C@@H]3C[C@H]2[C@@]2(C)CC[C@H]4[C@@H](CC[C@@H]5C[C@@H](O)CC[C@@]54C)[C@@]32O1	< 4.00	< 4.00	< 4.00	–	–	–
C/C=C(\C=O)[C@H]1[C@@H](OC(C)=O)[C@H]2O[C@]23[C@@H]2CC[C@@H]4C[C@@H](O)CC[C@]4(C)[C@H]2CC[C@]13C	< 4.57	< 4.00	4.34	–	–	–
COC(=O)CCC(=O)C1=CC=C2[C@@H]3CC[C@@H]4C[C@@H](O)CC[C@]4(C)[C@H]3CC[C@]12C	< 4.00	< 4.00	< 4.00	–	–	inactive
